Our source for the cytotoxicity values is ChEMBL document CHEMBL4513216, “Probing the Open Global Health Chemical Diversity Library for Multistage-Active Starting Points for Next-Generation Antimalarials” (ACS Infect Dis, 2020).

A short description of this data set: Toxicity liver stage against HepG2, at 10uM. It counts as cell-based. Also on record: test concentration 10 uM, cell line HepG2-A16-CD81EGFP. Conditions: human, HepG2-A16-CD81EGFP cells; read-out: INHIBITION
Summed up:
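Uninfected HepG2-A16-CD81EGFP cells, 3 × 10^3 per well, 1536-well, plated on prespotted compound at 10 μM final, parasite-free screening media added to match infected plates; puromycin 10 μM positive, DMSO 0.5% negative; run in parallel with 48 h PbLuc assay at 37 °C, 5% CO2; viability by CellTiter-Glo luminescence, normalized to controls.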
As to `O=C(NC[C@H]1OC[C@@H](NC2CCC2)[C@@H]1O)Nc1ccccc1`, the cytotoxicity at 10 µM was -4.16%.

`Cc1cccc(CNC[C@H]2COCc3nc4cccnc4n32)n1`: the cytotoxicity at 10 µM was -1.79%.

For the molecule `COC(=O)c1cccc(C(=O)NCc2ccco2)n1`, the cytotoxicity at 10 µM amounted to 7.44%.

For `O=C(Nc1cccnc1-n1cc(Cl)cn1)C1CC1`, the cytotoxicity at 10 µM is -42.7%.

On to `Cc1cc(C)nc(NCCC(=O)NCCn2ccc3ccccc32)n1`, for which the cytotoxicity at 10 µM is -34.2%.

On to `COc1ccc(S(=O)(=O)NCCCc2ccc(N(C)C)cc2)cc1Cl`, for which the cytotoxicity at 10 µM was -0.399%.

`COc1ccc(F)cc1S(=O)(=O)NCCn1cnc(C)cc1=O`: the cytotoxicity at 10 µM is -6.49%.

Take `N#Cc1cccc(CN2C[C@@H](NC(=O)C3CC3)[C@H]3OCCC[C@H]32)c1`: the cytotoxicity at 10 µM was found to be 6.44%.

Consider `NC(=O)C1CCN(c2nc3nccc(-c4ccncc4)c3c(=O)[nH]2)CC1`, for which the cytotoxicity at 10 µM is 6.09%.

`CC(=O)N1N=C(c2ccccc2)OC1C(=O)NCCc1cccc(Cl)c1` (centres undefined): the cytotoxicity at 10 µM came out at 2.82%.

Regarding `CCC(=O)N1CCN(c2ncnc3cc4c(cc23)OCCO4)CC1`, the cytotoxicity at 10 µM was determined as 10.2%.

For `Cc1noc(C)c1CC(=O)N1CC[C@@](C)(O)[C@H](Oc2ccccc2)C1`, the cytotoxicity at 10 µM turned out to be 0.935%.

Take `CC(NC(=O)CN1CCN(Cc2ccc(Br)s2)CC1)c1ccccc1` (centres undefined): the cytotoxicity at 10 µM is 8.44%.

Consider `N#Cc1ccc(F)c(CN2CCc3sccc3C2)c1`, for which the cytotoxicity at 10 µM was -3.09%.

As for `COc1ccc(C)nc1NC(=O)Cc1c(C)nn(C)c1C`, the cytotoxicity at 10 µM was -0.302%.

For `O=C(NCC1CC1)C1CCCN(c2cccc(C(F)(F)F)n2)C1` (centres undefined), the cytotoxicity at 10 µM came to 8.21%.

Turning to `CCc1nc(C(=O)N(CC)CC(=O)N(C)C)nn1-c1ccccc1Cl`, the cytotoxicity at 10 µM came out at 5.25%.

As to `CCSCCC(=O)Nc1ncn(Cc2ccccc2)n1`, the cytotoxicity at 10 µM was determined as 4.74%.

In the case of `CC(C)N(CCSc1ncnc2[nH]ncc12)C(C)C`, the cytotoxicity at 10 µM amounted to 0.25%.

`CC(c1cccc(O)c1)N(C)S(N)(=O)=O` (centres undefined): the cytotoxicity at 10 µM was -1.89%.

As to `CC1CN(C2CCN(Cc3nccn3CC(F)(F)F)CC2)CCO1` (centres undefined), the cytotoxicity at 10 µM is -1.32%.

On to `Cc1ccc(C(=O)O)cc1S(=O)(=O)N(C)c1cccc(C#N)c1`, for which the cytotoxicity at 10 µM turned out to be 10.6%.

Take `CC(C)c1noc(CCC(=O)Nc2cc(C(F)(F)F)c[nH]c2=O)n1`: the cytotoxicity at 10 µM is -0.387%.

Turning to `O=C1CC(N(C(=O)CCc2c[nH]c3ccccc23)C2CC2)C(=O)N1` (centres undefined), the cytotoxicity at 10 µM is 0.247%.

In the case of `CC(C)C(c1cccnc1)N(C)C(=O)Cc1c(F)cccc1F` (centres undefined), the cytotoxicity at 10 µM is -0.595%.

Turning to `COc1ccc(CNc2cccnc2-n2cccn2)c(OC)c1OC`, the cytotoxicity at 10 µM is 5.69%.

On to `Cc1nccc(CNS(=O)(=O)N(C)Cc2ccc(Cl)cc2)n1`, for which the cytotoxicity at 10 µM was determined as 29.5%.

Turning to `COC1CCN(CCNc2ncc(Br)cc2C)CC1`, the cytotoxicity at 10 µM was -13.9%.

Regarding `CCCNC(=O)CNc1cc(C(=O)N2CCSCC2)ccc1C`, the cytotoxicity at 10 µM was -5.91%.

Regarding `O=C(CN1CCCCCCC1=O)NCc1ccccn1`, the cytotoxicity at 10 µM is -15.3%.

In the case of `CN(C)S(=O)(=O)N1CCC(Oc2ccc(C#N)cc2)CC1`, the cytotoxicity at 10 µM is 3.96%.

Turning to `O=C(c1ccc2[nH]ccc2c1)N1CCn2cc(CN3CCCC3)nc2C1`, the cytotoxicity at 10 µM is -78.2%.

In the case of `CC(=O)N1CCCC2(C1)CN(C(=O)Cc1ccccc1)CCO2` (centres undefined), the cytotoxicity at 10 µM was -83.9%.

As to `OCc1ccc(CN(CCCn2ccnc2)Cc2ccncc2)o1`, the cytotoxicity at 10 µM is -4.41%.

For `c1ccc2c(c1)CC(N1CCCC(NCc3cccc4nonc34)C1)C2` (centres undefined), the cytotoxicity at 10 µM was -1.98%.

Regarding `Cc1ccc(C(=O)N2CCC3(CC2)CN(CCN(C)C)C(=O)O3)c(F)c1`, the cytotoxicity at 10 µM turned out to be 7.46%.

For `COc1cc(OC)c(-c2nc3c([nH]2)c(C2CC2)nn3C)cc1OC`, the cytotoxicity at 10 µM was -5.02%.

For `CC(=O)N[C@@H]1CN(S(=O)(=O)Cc2ccccc2)C[C@H]1C(C)C`, the cytotoxicity at 10 µM is -5.61%.

Turning to `CCc1nnc(CN(C)c2nccc(N3CCCC(O)C3)n2)o1` (centres undefined), the cytotoxicity at 10 µM was -4.68%.

As for `Cc1cc(CN2CCN(CC3CC3)[C@@H]3CS(=O)(=O)C[C@@H]32)ccc1F`, the cytotoxicity at 10 µM is -1.37%.

On to `CCOC(=O)CC1CCCCN1C(=O)c1cc(=O)[nH]c(=O)[nH]1` (centres undefined), for which the cytotoxicity at 10 µM was found to be 5.76%.

In the case of `CCC[C@H]1CN(Cc2ccc(N(C)C)nc2)C[C@@H]1NC(=O)CO`, the cytotoxicity at 10 µM was found to be 9.23%.

As for `CC[C@H](C)[C@@H](CO)NC(C)Cc1ccc(C)cc1` (some centres undefined), the cytotoxicity at 10 µM was -4.48%.

With `CC(C)[C@H]1COC(=O)N1CC(=O)N(C)CCCn1cccn1`, the cytotoxicity at 10 µM was -157%.

As to `CCn1cncc1C1CC(=O)Nc2c1c(C)nn2-c1ccc(C)cc1` (centres undefined), the cytotoxicity at 10 µM was -8.23%.

For `COCCN(C)C[C@@H]1CN(C(=O)c2ccc3c(c2)OCO3)C[C@@H]1CO`, the cytotoxicity at 10 µM is 8.47%.

Regarding `CC(C)[C@@H]1CN(c2ncc(F)cn2)C[C@H]1NS(=O)(=O)N(C)C`, the cytotoxicity at 10 µM came out at 14%.

`Cc1cc(C(=O)N2CC[C@@]3(O)CCN(S(C)(=O)=O)C[C@H]3C2)c(C)n1C`: the cytotoxicity at 10 µM is -8%.

With `CS(=O)(=O)N[C@H]1CN(C(=O)CCc2ccc(=O)[nH]n2)C[C@@H]1C1CC1`, the cytotoxicity at 10 µM came to 1.56%.

For `Cc1cc(N2CCC(c3ncc[nH]3)CC2)c2ccccc2n1`, the cytotoxicity at 10 µM is -9.74%.

On to `O=C(CCC1CCN(C2CCSCC2)CC1)NCC1CCCO1` (centres undefined), for which the cytotoxicity at 10 µM was 8.73%.

Consider `CC(CCc1ccc(O)cc1)NC1CCN(C(=O)C(C)C)CC1` (centres undefined), for which the cytotoxicity at 10 µM is -4.89%.

For `Cc1ccc(O)c(C(=O)N2CCC3(CCCNC3)C2)c1` (centres undefined), the cytotoxicity at 10 µM is -10.2%.

On to `CC(C)c1nc(N2CCC(N3CCCCCC3)CC2)c2cnn(C)c2n1`, for which the cytotoxicity at 10 µM was -135%.

Consider `Cc1nccn1CCN(C)C(=O)c1cn(CC2CCCCC2)nn1`, for which the cytotoxicity at 10 µM was -1.84%.

For `c1cc(CN2CCC(n3cc(CN4CCCC4)nn3)CC2)cs1`, the cytotoxicity at 10 µM was -6.26%.

For `C[C@@H]1CN(C(=O)C2(N3CCCCC3)Cc3ccccc3C2)C[C@H](C)O1`, the cytotoxicity at 10 µM was -0.238%.

In the case of `Cc1ccc(C(=O)NCCC2CCN(C)CC2)cc1N(C)S(C)(=O)=O`, the cytotoxicity at 10 µM is -15.1%.

As for `Cc1nn2c(N3CCC(O)CC3)cc(-c3ccccc3)nc2c1C`, the cytotoxicity at 10 µM was -6.54%.

For the molecule `CCc1nc(C2CCCN2Cc2nnc(C3CCC3)o2)no1` (centres undefined), the cytotoxicity at 10 µM was found to be 1.48%.

Consider `Cc1ccccc1CC(=O)N1CCOCC1c1c(C)n[nH]c1C` (centres undefined), for which the cytotoxicity at 10 µM was -5.6%.

Turning to `c1cnnc(N2CCCC2CNCc2nc(-c3ccoc3)no2)c1` (centres undefined), the cytotoxicity at 10 µM is -18.7%.

Take `CCNc1cc2c(nn1)CCN(C(=O)c1ccc(C(N)=O)cc1)C2`: the cytotoxicity at 10 µM was -15.6%.

Take `Cc1cccc(OCC(O)CN2CCC(c3ccn[nH]3)CC2)c1` (centres undefined): the cytotoxicity at 10 µM is -3.6%.

`Cn1cc(C2CCCN2Cc2cscn2)cn1` (centres undefined): the cytotoxicity at 10 µM stood at 4.24%.

Regarding `CCCNC(=O)C1CCN(Cc2csc(C(C)C)n2)CC1`, the cytotoxicity at 10 µM was -19.5%.

Regarding `Cc1nc(C)n(CC2CCCCN2CCOc2ccc(C#N)cc2)n1` (centres undefined), the cytotoxicity at 10 µM was -6.79%.

With `Cc1nc(C)n(CC2CN(CCOc3ccc(C#N)cc3)CCO2)n1` (centres undefined), the cytotoxicity at 10 µM was -2.69%.

In the case of `O=C(CCc1cc(F)ccc1F)NS(=O)(=O)c1ccc2c(c1)OCCO2`, the cytotoxicity at 10 µM was -18.8%.

`Cc1cn2nc(N3CCN(Cc4nc(C(C)C)no4)CC3)sc2n1`: the cytotoxicity at 10 µM was -7.27%.

On to `NC(=O)COc1cccc(C(=O)N2CCCC(n3ccnc3)C2)c1` (centres undefined), for which the cytotoxicity at 10 µM is -9.63%.

As to `O=C(CN1CCN(C(=O)Cc2ccc3c(c2)OCCO3)CC1)NC1CC1`, the cytotoxicity at 10 µM was -2.35%.

Consider `CC(CCc1ccccc1)NC(=O)Nc1cnn(CC(N)=O)c1` (centres undefined), for which the cytotoxicity at 10 µM amounted to 1.64%.

On to `NC(=O)C1CCC(NC(=O)COc2ccc(Cl)c(Cl)c2)CC1` (centres undefined), for which the cytotoxicity at 10 µM is -12.5%.

`CC(C)COC(C)C(=O)NCc1ccc(N(C)C)cc1` (centres undefined): the cytotoxicity at 10 µM was 2.53%.

Regarding `O=C(NCCS(=O)(=O)N1CCc2ccccc21)c1c(O)cc(F)cc1F`, the cytotoxicity at 10 µM was 0.217%.

Consider `Cc1nc(NCc2ccc(F)cc2)cc(C2CCCN2)n1` (centres undefined), for which the cytotoxicity at 10 µM is -3.27%.

`Cc1cnc(CCNc2cccc(CC3CCCNC3)n2)s1` (centres undefined): the cytotoxicity at 10 µM was -3.02%.

With `Cc1nccn1CCCn1cncc1-c1ccc2c(c1)CCCN2C`, the cytotoxicity at 10 µM was -4.7%.

With `Cc1ccc(CN(Cc2cccnc2)C2CC(C)(C)NC(C)(C)C2)s1`, the cytotoxicity at 10 µM came out at 4.94%.

`Cc1ncnc2c1CCN(Cc1ccc3c(c1)OCO3)CC2`: the cytotoxicity at 10 µM was -9.23%.

Consider `O=C(c1cnccn1)N1C[C@@H]2CCN(c3cccnc3)C[C@@H]2C1`, for which the cytotoxicity at 10 µM is -65.8%.

`O=C(N1CCCC1)N1CCC2(CC1)COCCN(Cc1cccnc1)C2`: the cytotoxicity at 10 µM is -77.3%.

`c1coc(CN2C[C@@H]3OCCN(CC4CCCO4)[C@@H]3C2)c1` (some centres undefined): the cytotoxicity at 10 µM is -83.1%.

As for `Cc1ccc(CN2CCn3c(C(=O)N(C)C)cnc3C2)cc1`, the cytotoxicity at 10 µM is -68.9%.

`COc1ccc(C[C@H]2CN(C(=O)CN(C)C)CC[C@H]2OC)cc1`: the cytotoxicity at 10 µM worked out at 3.96%.

As to `O=C(C1CC(F)(F)C1)N1C[C@@H]2CN(Cc3ccsc3)CCO[C@@H]2C1`, the cytotoxicity at 10 µM is -93.5%.

`O=C(c1cccnc1)N1CCc2ncnc(N3CCOCC3)c2CC1`: the cytotoxicity at 10 µM was -79.3%.

For the molecule `COc1ncccc1CN1CCC2(CC1)CN(c1ccccn1)CCO2`, the cytotoxicity at 10 µM was -6.6%.

On to `c1cn2c(n1)CN(CC1CC1)CC(CN1CCOCC1)C2` (centres undefined), for which the cytotoxicity at 10 µM worked out at 1.49%.

With `Cc1ccoc1C(=O)N1C[C@H]2CCC[C@@]2(COCc2ccncc2)C1`, the cytotoxicity at 10 µM was found to be 9.56%.

As to `Cc1ccc(NC(=O)Nc2c(O)c3ccccc3oc2=O)cc1`, the cytotoxicity at 10 µM came out at 3.21%.

With `Cc1cnc(C(=O)N2C[C@@H]3CC[C@H]2CN(Cc2cscn2)C3)[nH]1`, the cytotoxicity at 10 µM stood at 4.16%.

In the case of `Cc1cnc(C(=O)N2C[C@@H]3CC[C@H]2CN(S(=O)(=O)N(C)C)C3)cn1`, the cytotoxicity at 10 µM was -6.77%.
